The term IC50 denotes the point on the concentration scale where inhibition reaches its midpoint.

This is an account of results in ChEMBL document CHEMBL4390664, “3,5-Diaryl-1H-pyrazolo[3,4-b]pyridines as potent tubulin polymerization inhibitors: Rational design, synthesis and biological evaluation” (Eur J Med Chem, 2019).

Calls of active or inactive are those of the source. The rule behind the calls is not given here.

One experiment deals with A549. As to the kind of experiment: Antiproliferative activity against human A549 cells assessed as reduction in cell growth incubated for 72 hrs by MTT assay. To be noted: A549, 72 h. In kind it is functional, cell-based. (Tetrazolium assays rely on reduction of a dye to a coloured formazan, in cell work by metabolically active cells.)
The test system of experiment [1] is SGC-7901. In words: Antiproliferative activity against human SGC7901 cells assessed as reduction in cell growth incubated for 72 hrs by MTT assay. In kind it is functional, cell-based. To be noted: SGC-7901, 72 h.
A further experiment deals with HeLa. As to the kind of experiment: Antiproliferative activity against human HeLa cells assessed as reduction in cell growth incubated for 72 hrs by MTT assay. Format: functional, cell-based.
Experiment [2] deals with T1, Tubulin (Sus scrofa) (UniProt P02554+P02550). As to the kind of experiment: Inhibition of porcine brain tubulin polymerization at 10 uM measured at 1 min intervals for 80 mins by fluorimetry.
T1 sequence (P02550 whole entry, looked up): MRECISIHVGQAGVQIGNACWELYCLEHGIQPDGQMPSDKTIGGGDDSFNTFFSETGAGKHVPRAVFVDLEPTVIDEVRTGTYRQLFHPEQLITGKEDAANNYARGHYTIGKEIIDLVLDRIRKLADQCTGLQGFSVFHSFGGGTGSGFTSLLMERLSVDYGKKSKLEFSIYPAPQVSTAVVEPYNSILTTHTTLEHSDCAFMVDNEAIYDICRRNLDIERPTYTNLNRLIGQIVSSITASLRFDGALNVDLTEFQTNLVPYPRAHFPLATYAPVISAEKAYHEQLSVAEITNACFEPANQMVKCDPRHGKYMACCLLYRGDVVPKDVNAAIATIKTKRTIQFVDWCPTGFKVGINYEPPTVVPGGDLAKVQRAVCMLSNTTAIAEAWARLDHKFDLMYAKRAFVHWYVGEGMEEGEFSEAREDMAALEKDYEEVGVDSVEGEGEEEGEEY
T1 sequence (P02554 whole entry, looked up): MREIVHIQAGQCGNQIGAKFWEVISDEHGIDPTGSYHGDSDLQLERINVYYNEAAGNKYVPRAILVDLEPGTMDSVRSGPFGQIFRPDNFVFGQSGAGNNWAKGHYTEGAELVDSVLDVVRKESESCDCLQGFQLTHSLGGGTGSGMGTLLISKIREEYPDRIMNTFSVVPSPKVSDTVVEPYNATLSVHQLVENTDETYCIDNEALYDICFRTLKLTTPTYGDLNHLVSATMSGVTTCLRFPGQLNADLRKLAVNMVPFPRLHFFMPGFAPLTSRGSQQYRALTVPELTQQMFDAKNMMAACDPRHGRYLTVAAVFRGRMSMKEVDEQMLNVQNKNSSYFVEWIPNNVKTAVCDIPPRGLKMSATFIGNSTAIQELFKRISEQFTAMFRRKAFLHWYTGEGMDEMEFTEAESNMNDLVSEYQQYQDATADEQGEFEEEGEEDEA
For experiment [3], the system named is SGC-7901. As to the kind of experiment: Induction of multinucleated cell formation in human SGC7901 cells at 36 nM incubated for 0 to 72 hrs by flow cytometry analysis. In kind it is functional, cell-based. (In general: A flow cytometer gives signals particle by particle.)
Experiment [4] concerns SGC-7901. In words: Induction of morphological changes in human SGC7901 cells assessed as cell rounding at 36 nM incubated for 24 hrs by immunofluorescence assay. In kind it is functional, cell-based. Put shortly:
(§1)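 SGC-7901 cells were exposed to compound at 26 or 36 nM for 24 h, then immunostained. Microtubules and unassembled tubulin were stained green and nuclei blue. Microtubule network and cell morphology were examined by fluorescence imaging.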

The subject of experiment [5] is SGC-7901. As to the kind of experiment: Induction of morphological changes in human SGC7901 cells assessed as destruction of cytoskeleton at 36 nM incubated for 24 hrs by immunofluorescence assay. Format: functional, cell-based. Put shortly:
as §1

Another experiment has as its system L929. As to the kind of experiment: Cytotoxicity against mouse L929 cells assessed as reduction in cell growth incubated for 72 hrs by MTT assay. In kind it is cell-based. To be noted: L929, 72 h.
Experiment [6] deals with SGC-7901. As to the kind of experiment: Induction of morphological changes in human SGC7901 cells assessed as formation of multinucleated cells at 36 nM incubated for 24 hrs by immunofluorescence assay. Format: functional, cell-based. Put shortly:
as §1

The subject of experiment [7] is SGC-7901. In words: Cell cycle arrest in human SGC7901 cells assessed as increase of G2/M cell population at 36 nM incubated for 0 to 72 hrs by flow cytometry analysis. Format: functional, cell-based.
Experiment [8] deals with SGC-7901. As to the kind of experiment: Cell cycle arrest in human SGC7901 cells assessed as decrease of G1 cell population at 36 nM incubated for 0 to 72 hrs by flow cytometry analysis. In kind it is functional, cell-based.
For experiment [9], the system named is SGC-7901. In words: Induction of morphological changes in human SGC7901 cells assessed as destruction of cytoskeleton at 26 nM incubated for 24 hrs by immunofluorescence assay. In kind it is functional, cell-based. Put shortly: as §1
For experiment [10], the target named is T1, Tubulin (Sus scrofa). In words: Inhibition of porcine brain tubulin polymerization measured at 1 min intervals for 80 mins by fluorimetry.
For experiment [11], the target named is T1, Tubulin (Sus scrofa). In words: Inhibition of porcine brain tubulin polymerization at 12.5 to 100 uM measured at 1 min intervals for 80 mins by fluorimetry.
Experiment [12] concerns SGC-7901. In words: Induction of morphological changes in human SGC7901 cells assessed as cell rounding at 26 nM incubated for 24 hrs by immunofluorescence assay. In kind it is functional, cell-based. Put shortly: as §1
The test system of experiment [13] is SGC-7901. As to the kind of experiment: Induction of morphological changes in human SGC7901 cells assessed as formation of multinucleated cells at 26 nM incubated for 24 hrs by immunofluorescence assay. Format: functional, cell-based. Put shortly:
as §1

In experiment [14] the test system is SGC-7901. As to the kind of experiment: Cell cycle arrest in human SGC7901 cells assessed as accumulation of G2/M cell population at 26 nM incubated for 12 hrs by flow cytometry analysis (reference value: 24.47%). In kind it is functional.

For the compound `COc1ccc(-c2n[nH]c3ncc(-c4ccc(C)cc4N)cc23)cc1`, the IC50 in the experiment on A549, with SGC-7901 [1] and in the experiment on HeLa was above 30 µM each time.

As to `COc1ccc(-c2cnc3[nH]nc(-c4cc(OC)c(OC)c(OC)c4)c3c2)c(N)c1`, the IC50 with A549 was 5.36 µM; in the experiment on SGC-7901 [1], 3.73 µM; with HeLa, 1.44 µM.

As to `COc1ccc(-c2n[nH]c3ncc(-c4ccc(C)cc4)cc23)cc1`, the IC50 with A549, in the experiment on SGC-7901 [1] and in the experiment on HeLa was above 30 µM each time.

As for `COc1ccc(-c2n[nH]c3ncc(-c4ccc(C)cc4)cc23)cc1OC`, the IC50 with A549, in the experiment with SGC-7901 [1] and in the experiment with HeLa was above 30 µM throughout.

With `COc1cc(-c2n[nH]c3ncc(-c4ccc(Br)cc4N)cc23)cc(OC)c1OC`, the IC50 in the experiment with A549 was 8.47 µM; in the experiment with SGC-7901 [1] it was 5.52 µM; in the experiment on HeLa, 2.61 µM.

On to `COc1cc(-c2n[nH]c3ncc(-c4ccc(F)cc4N)cc23)cc(OC)c1OC`, for which the values for the IC50 in the experiment on A549, with SGC-7901 [1] and in the experiment on HeLa were 1.31 µM, 0.4 µM and 0.081 µM, respectively.

With `COc1cc(-c2n[nH]c3ncc(-c4ccc(F)cc4)cc23)cc(OC)c1OC`, the IC50 was above 30 µM with A549, 2.31 µM in the experiment on SGC-7901 [1] and 0.89 µM in the experiment on HeLa.

Take `COc1cccc(-c2cnc3[nH]nc(-c4cc(OC)c(OC)c(OC)c4)c3c2)c1`: the IC50 in the experiment with A549 was found to be 7.66 µM; in the experiment on SGC-7901 [1], 1.91 µM; in the experiment with HeLa it was 0.46 µM.

In the case of `COc1cc(-c2n[nH]c3ncc(-c4ccc(Br)cc4)cc23)cc(OC)c1OC`, the figures for the IC50 in the experiment with A549, in the experiment on SGC-7901 [1] and in the experiment with HeLa were 17.4 µM, 20.2 µM and 10.9 µM, respectively.

Turning to `CNc1cc(C)ccc1-c1cnc2[nH]nc(-c3cc(OC)c(OC)c(OC)c3)c2c1`, the IC50 turned out to be 9.25 µM in the experiment on A549, 6.31 µM in the experiment on SGC-7901 [1] and 3.84 µM in the experiment with HeLa.

On to `COc1ccc(-c2cnc3[nH]nc(-c4cc(OC)c(OC)c(OC)c4)c3c2)cc1`, for which the IC50 was above 30 µM in the experiment on A549, 0.13 µM with SGC-7901 [1] and 0.28 µM in the experiment on HeLa.

Regarding `COc1cc(-c2n[nH]c3ncc(-c4ccc(Cl)cc4N)cc23)cc(OC)c1OC`, the half-maximal inhibitory concentration (IC50) was found to be 3.24 µM with A549, 0.58 µM in the experiment with SGC-7901 [1] and 0.36 µM in the experiment on HeLa.

Regarding `CNc1cc(Cl)ccc1-c1cnc2[nH]nc(-c3cc(OC)c(OC)c(OC)c3)c2c1`, the results for the IC50 in the experiment on A549, in the experiment with SGC-7901 [1] and in the experiment with HeLa were 14 µM, 8.48 µM and 6.49 µM, respectively.

For `COc1cc(C(=O)c2csc(-c3ccccc3)n2)cc(OC)c1OC`, on Tubulin (Sus scrofa) [2], the inhibition result was “Active”. The outcome in the experiment on SGC-7901 [3], in the experiment on SGC-7901 [4], in the experiment on SGC-7901 [5], in the experiment with SGC-7901 [6], in the experiment on SGC-7901 [7] and in the experiment on SGC-7901 [8] was Active. In addition, the figures for the IC50 in the experiment on SGC-7901 [1], with L929 and with HeLa were 0.018 µM, 25.8 µM and 0.024 µM, respectively.

Regarding `COc1cc(-c2n[nH]c3ncc(-c4ccccc4)cc23)cc(OC)c1OC`, the IC50 in the experiment with A549 is 0.65 µM; with SGC-7901 [1] it was 0.037 µM; in the experiment with HeLa, 0.057 µM.

Consider `COc1cc(-c2n[nH]c3ncc(-c4ccc(C)cc4N)cc23)cc(OC)c1OC`, for which the IC50 in the experiment on A549 amounted to 7.83 µM; in the experiment with SGC-7901 [1], 0.23 µM; with HeLa it was 0.16 µM.

Regarding `COc1cc(-c2n[nH]c3ncc(-c4ccc(Cl)cc4)cc23)cc(OC)c1OC`, the IC50 in the experiment with A549 was found to be 14.6 µM; in the experiment with SGC-7901 [1], 4.82 µM; in the experiment on HeLa, 0.87 µM.

For the compound `COc1cc(-c2n[nH]c3ncc(-c4ccccc4N)cc23)cc(OC)c1OC`, the figures for the 50% inhibitory concentration (IC50) in the experiment with A549, with SGC-7901 [1] and in the experiment with HeLa were 1.42 µM, 4.37 µM and 2.55 µM, respectively.

Turning to `CNc1cc(F)ccc1-c1cnc2[nH]nc(-c3cc(OC)c(OC)c(OC)c3)c2c1`, the IC50 is 4.27 µM with A549, 3.76 µM in the experiment with SGC-7901 [1] and 1.67 µM in the experiment on HeLa.

`COc1cc(-c2n[nH]c3ncc(-c4cccc(C)c4)cc23)cc(OC)c1OC`: the IC50 was above 30 µM with A549, 0.051 µM with SGC-7901 [1] and 0.086 µM with HeLa.

Take `COc1cc(-c2n[nH]c3ncc(-c4ccc(C)cc4)cc23)cc(OC)c1OC`: the outcome in the experiment with SGC-7901 [9], in the experiment on SGC-7901 [12] and in the experiment on SGC-7901 [13] was Active. Further, the inhibition result at Tubulin (Sus scrofa) [10] was “Dose-dependent effect”. Moreover, at Tubulin (Sus scrofa) [11], the inhibition entry was “Active”. The IC50 in the experiment on A549 came out at 0.082 µM; in the experiment with SGC-7901 [1], 0.013 µM; in the experiment with L929, 37.5 µM; in the experiment on HeLa, 0.045 µM. Besides, the Activity in the experiment on SGC-7901 [14] is 59.62%.

`COc1ccc(N)c(-c2cnc3[nH]nc(-c4cc(OC)c(OC)c(OC)c4)c3c2)c1`: the IC50 is 10.2 µM in the experiment with A549, 9.51 µM with SGC-7901 [1] and 4.93 µM in the experiment with HeLa.

Turning to `COc1cc(-c2n[nH]c3ncc(-c4cc(C)ccc4N)cc23)cc(OC)c1OC`, the figures for the IC50 in the experiment with A549, in the experiment with SGC-7901 [1] and with HeLa were 4.43 µM, 0.62 µM and 0.38 µM, respectively.

As to `COc1ccc(-c2n[nH]c3ncc(-c4ccc(C)cc4N)cc23)cc1OC`, the IC50 in the experiment on A549, with SGC-7901 [1] and with HeLa was above 30 µM in each case.
